Compound activity: PubChem, several laboratories
Hits are enriched below; roughly 1.2% of the tested compounds scored in any of these assays.
RBBP9 inhibitor = human RBBP9 inhibitors, primary screen, biochemical, fluorescence polarization, FP-Rh probe, HTS; recombinant RBBP9; inhibition, % at 7.94 µM; actives 0.2% (n = 220,000);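 active = inhibition above the campaign mean of all tested compounds plus 3 SD, cut at about 14% in these data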;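 also: plate controls were DMSO wells with RBBP9 for no effect and wells lacking RBBP9 protein for full effect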
Target sequence (O75884 whole entry, looked up): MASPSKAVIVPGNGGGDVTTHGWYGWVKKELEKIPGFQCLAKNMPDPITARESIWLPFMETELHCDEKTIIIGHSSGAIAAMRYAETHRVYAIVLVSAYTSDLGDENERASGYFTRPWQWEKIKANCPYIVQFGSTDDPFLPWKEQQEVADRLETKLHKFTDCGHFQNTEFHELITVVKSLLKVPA
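System: RBBP9 protein / Quantity: 2.5 µM RBBP9 dispensing solution, before mixing / Also added: Serine-hydrolase probe FP-Rh, 375 nM pre-mixing / Dosing: 7.94 µM single dose, 0.794% DMSO / Timing: enzyme-compound preincubation 30 min, then probe labeling 45 min, 25 °C / Signal: FP readout at 525/598 nm / Controls: DMSO-treated enzyme wells and wells lacking RBBP9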
Rad51 HR inh = human RAD51 strand exchange inhibitors, primary screen, biochemical, fluorescence. DNA repair protein RAD51 homolog 1 (Homo sapiens), Q06609. hRad51 DNA strand exchange, fluorescence dequenching. inhibition, % at 10 µM. actives 0.085% (n = 200,000). AID 1385, 2008;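 active = inhibition above 40% at the single screening dose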;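 also: 0% = DMSO control wells and 100% = blanks with heterologous ssDNA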
Target sequence (Q06609 whole entry, looked up): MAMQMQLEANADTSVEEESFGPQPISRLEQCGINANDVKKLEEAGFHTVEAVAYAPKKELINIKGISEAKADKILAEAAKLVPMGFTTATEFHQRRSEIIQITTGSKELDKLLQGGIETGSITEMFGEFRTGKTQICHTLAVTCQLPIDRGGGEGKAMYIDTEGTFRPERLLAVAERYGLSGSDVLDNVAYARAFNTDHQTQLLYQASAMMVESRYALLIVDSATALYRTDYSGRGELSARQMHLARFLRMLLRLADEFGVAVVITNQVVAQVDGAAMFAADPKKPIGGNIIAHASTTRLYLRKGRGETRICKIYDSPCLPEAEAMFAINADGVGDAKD
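System: human Rad51 nucleoprotein filaments preassembled on unlabelled ssDNA. Reagent: labelled 47-mer dsDNA for strand exchange. Schedule: 30-min compound preincubation and 15-min exchange, both room temperature. Measured by: FRET fluorescence dequenching, excitation 485 nm, emission 520 nm. Read-out: Fluorescence-based percent inhibition, control- and blank-normalised. Benchmarks: plate controls and plate blanks.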
Wee1 degr inh = Wee1 degradation inhibitors, primary screen, cell-based, HeLa, Wee1K328M-luciferase, luminescence; actives 1.2% (n = 220,000); Wee1-like protein kinase (Homo sapiens), P30291; HeLa Luc-Wee1K328M stability; 100% = proteasome inhibitor MG132 effect; reporter increase, % at 5 µM; AID 1321, 2008;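 active = activation above the mean of all tested compounds plus 3 SD, set per screening run, cut at about 8.8% in these data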;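 also: cells exposed to compound for 20 h before luminescence read; 0% = DMSO alone and 100% = MG132 at 30 µM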
DNA FID counter = compounds displacing fluorescent DNA intercalator, primary screen, artefact control for HCV NS3 helicase inhibitor project, biochemical, FID fluorescence; DNA fluorescent intercalator displacement; inhibition, % at 7.9 µM; actives 0.17% (n = 290,000); in the data active = inhibition above about 37%;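 also: 0% = vehicle and 100% = reference compound; higher means more ethidium bromide displaced from hairpin DNA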
* marks the source's active call; other numbers are inactive results; . = no result shown; ! = not active in a repeat.

SMILES	RBBP9 inhibitor	Rad51 HR inh	Wee1 degr inh	DNA FID counter
OCC1CCCCN1CC(O)COC(c1ccc(F)cc1)c1ccc(F)cc1 (configuration not stated)	.	.	.	17.7
CCCN1CCC(NCc2cn(C)nc2-c2ccc(Oc3ccccc3)cc2)CC1	-6.4	-21.3	7.9	38.9*
O=C(/C=C/Nc1ccc(F)cc1)c1ccc(Br)cc1	-4.3	.	9.4*	-7.9
CCOc1cc(NC(=S)NCCCN2CCOCC2)c(OCC)cc1NC(=O)c1cccs1	-3.3	-8.3	9.5*	12.1
COc1ccc(CCN(C)C(=O)c2ccc(S(=O)(=O)NCc3ccco3)cc2)cc1OC	-2.8	7.9	1.2	-23.4
O=C(NCc1ccc(F)cc1)C1CCC(=O)N1C1CCCCC1 (configuration not stated)	-6.4	-10.5	10.4*	0.1
Cc1cc(-c2cn3ccccc3n2)c(C)n1-c1ccccc1	4.5	1.9	-2.4	-16.8
CCN(C(=O)c1cc2c(s1)-c1ccccc1S(=O)(=O)C2)c1cc(OC)ccc1OC	.	.	.	-38.6
CN(C)S(=O)(=O)N1CCC(Oc2cccc(C(=O)N3CCCCCCC3)c2)CC1	.	.	.	-58.9
O=C(Nc1c(C(=O)O)oc2ccc(Br)cc12)c1ccccc1	-14.1	0.3	13.4*	-12.6
COC(=O)CCC(=O)Nc1cccc2ccccc12	-5.9	-4.1	-2.2	0.5
O=C(CNC(=O)c1cccc(F)c1)OCC(=O)N1CCN(C(=O)c2ccco2)CC1	-2.6	24.3	-1.6	-3.2
Cc1ccc(Cl)c(OCC(=O)Nc2sc(C)c(C)c2C#N)c1	4.8	-2.2	8.8*	0.7
Cc1ccc(C)c(NC(=O)CCC(=O)N/N=C/c2ccc3c(c2)OCO3)c1	-5.5	18.3	10.5*	2.6
O=C(O)c1ccccc1NN=C1CCCCC1	3.0	1.5	9.8*	8.9
Clc1cc(Cl)c(OCCCCn2cncn2)c(Cl)c1	.	.	.	-7.9
O=C(COc1ncnc2ccccc12)Nc1ccc(S(=O)(=O)N2CCOCC2)cc1	3.0	-0.8	-2.4	1.1
O=[N+]([O-])c1cccc(CSC2=NCCN2S(=O)(=O)c2ccccc2)c1	.	.	.	-1.6
CCN1/C(=C\C(=S)Nc2ccccc2)Sc2ccccc21	11.5	-0.6	3.0	-0.9
CC(C)CC(=O)Nc1ccc(-c2nc3ccccc3c(=O)o2)cc1	-16.2	-4.7	0.8	-32.9
CCOC(=O)N1CCN(c2c(-c3ccc(C)cc3)c(=O)c2=O)CC1	-9.2	80.4*	2.3	-14.0
CC(c1ccccc1)N1C(=O)c2ccc(C(=O)Nc3ccccc3C(=O)O)cc2C1=O (configuration not stated)	.	.	.	43.1*
COc1cc(C(CC(=O)Nc2cc(C)ccn2)N2Cc3ccccc3C2=O)cc(OC)c1OC (configuration not stated)	.	.	.	-29.2
Cn1cccc1-c1nc2ccc(NC(=O)c3ccco3)cc2[nH]1	5.6	-2.7	-0.4	-0.1
C(C#CCCCCCCCCC[n+]1ccccc1)#CCCCCCCCCC[n+]1ccccc1	.	.	.	42.9*
SMILES	RBBP9 inhibitor	Rad51 HR inh	Wee1 degr inh	DNA FID counter
CN(C)CC(CCC(CN(C)C)C(=O)c1ccccc1)C(=O)c1ccccc1 (configuration not stated)	-5.0	-2.5	11.2*	9.7
CCOc1ccc(CNC(=O)CCS(=O)(=O)Cc2cccc(Cl)c2)cc1OC	-6.8	40.8*	0.2	-14.7
CCN1CCN(C(=S)Nc2ccc3nc(N4CCN(C)CC4)cc(C)c3c2)CC1	1.5	7.6	0.2	31.9
COc1cc(/C=N/NC(=O)COc2ccc(-n3cnnn3)cc2)ccc1OCC(N)=O	-4.0	12.7	9.2*	-12.8
O=C(CSc1cccs1)Nc1ccc(Cl)cc1	-15.0	-2.9	10.3*	-6.8
Cc1cc(O)c2c(c1)C(=O)c1cccc(O)c1C2=O	-8.3	-10.9	3.0	-2.6
COc1cc2c(cc1OC)C(C)N(S(=O)(=O)c1cn(C)cn1)CC2 (configuration not stated)	-8.2	-7.8	9.4*	-1.0
CC(C)Cn1c(N)c(C(=O)COC(=O)c2cccnc2Cl)c(=O)n(C)c1=O	-6.6	-0.9	-1.8	-13.1
CCC(C)C(NC(=O)/C(=C\c1ccccc1)NC(=O)c1ccc(OC)cc1)C(=O)O (configuration not stated)	-3.4	-3.0	-2.1	-20.8
COc1ccccc1Nc1nc(NCCO)c2ccccc2n1	-4.7	2.9	0.2	3.5
CCOC(=O)c1c(C)[nH]c(C(=O)CSc2nnc(-c3ccncc3)n2CC)c1C	-1.3	5.3	2.0	-29.7
CCN(C(=O)COC(=O)c1cn(-c2ccccc2)nc1-c1ccccc1)C1CCS(=O)(=O)C1 (configuration not stated)	-6.0	8.6	2.2	-28.8
CC(=O)Nc1nc(COc2ccc3ccccc3c2)cs1	-6.7	5.7	7.0	-10.1
Cc1cc(C)cc(N(CC(=O)NC2CCCC2)C(=O)C2(C)CC(=O)N=C3C=CC=CN32)c1 (configuration not stated)	-9.8	11.3	10.6*	-3.7
COc1ccc(/C=N/NC(=O)CCn2cnc(-c3ccccc3)c2-c2ccccc2)cc1OC	-12.1	-6.3	10.6*	-24.7
Cc1nc2c3cc(F)ccc3n(CCN3CCCCC3)c2s1	6.2	.	9.7*	13.2
Cc1ccc(CNC(=O)Nc2cccs2)cc1	-3.7	-3.9	9.1*	-14.7
CN(C)CCCN(C(=O)c1ccc(C(=O)c2ccccc2)cc1)c1nc2cc3c(cc2s1)OCO3	.	.	.	44.2*
CCC[C@H](CN[C@@H](CNC)[C@H](C)CC)NCCc1cc(C(F)(F)F)cc(C(F)(F)F)c1	.	.	.	39*
Cc1ccc(-c2csc(N/N=C/c3ccco3)n2)c(C)c1	-10.1	12.2	9.6*	-4.3
COc1ccc(CNC(=O)CN(Cc2ccc(OC)cc2)C(=O)CCC(=O)Nc2ccccn2)cc1	.	.	.	-39.2
COc1ccc(CC(=O)NCc2cccc(CNC(=O)Cc3ccc(OC)c(OC)c3)c2)cc1OC	.	.	.	-24.5
COc1ccc(C[C@H]2CN3C(=NC[C@H]3C)N2CCNC(=O)c2ccc(C)c(Br)c2)cc1	-23.6	-8.0	0.6	39.9*
Cc1cc(C)n(-c2ccc(C)c(Cl)c2)n1	0.7	-2.6	1.6	0.2
CCC(=O)NC(=S)Nc1ccc(NC(=O)c2ccc(Br)o2)cc1	-6.1	11.8	-1.4	-9.4
CN1CCN(c2ccc(NC(=O)CSc3nnnn3-c3ccccc3Cl)cc2)CC1	.	.	.	37.5*
C#CCOCCOCCOCCNc1nc(N2CCN(C(=O)[C@H](CCCCN)n3cc([C@@H](N)C(C)CC)nn3)CC2)nc(N2CCN(C(=O)[C@H](CCCCN)n3cc([C@@H](N)CO)nn3)CC2)n1 (some centres not stated)	-1.7	.	3.3	66.2*
CCOc1ccc(CNC(=O)C(=O)c2cn(CC(=O)N3CCOCC3)c3ccccc23)cc1OC	.	.	.	-45.2
